Activity calls are given as the source filed them. The rule behind the calls is not given here.

The text below walks through data of ChEMBL document CHEMBL4308856, “Novel 5-(quinuclidin-3-ylmethyl)-1,2,4-oxadiazoles to investigate the activation of the α7 nicotinic acetylcholine receptor subtype: Synthesis and electrophysiological evaluation” (Eur J Med Chem, 2018).

Format in all cases: cell-based
Assay [1] deals with T1, Neuronal acetylcholine receptor subunit alpha-7 (Homo sapiens, UniProt P36544). Description: Partial agonist activity at human alpha7 nAChR expressed in Xenopus laevis oocytes assessed as increase in peak current amplitude at 30 uM at -60 mV holding potential treated for 12 secs followed by compound washout for 181 secs by whole cell two electrode voltage-clamp assay relative to ACh. The method, boiled down:
(§1)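 Human α7 nAChR expressed in Xenopus laevis oocytes, two-electrode voltage clamp at −60 mV with 3 M KCl electrodes. Ringer's with atropine, pH 7.2, perfused at 2 mL/min. Compound was applied at 30 μM for 12 s with a 181 s washout. Peak current and net charge were each normalized to the mean of two prior 60 μM ACh controls in the same oocyte; the peak/net-charge ratio was taken. Mean ± SEM, at least four oocytes.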
Background: Two-electrode voltage clamp holds a large cell at a set potential and records current.

In assay [2] the target is T1, Neuronal acetylcholine receptor subunit alpha-7. Description: Partial agonist activity at human alpha7 nAChR expressed in Xenopus laevis oocytes assessed as increase in net charge at 30 uM at -60 mV holding potential treated for 12 secs followed by compound washout for 181 secs by whole cell two electrode voltage-clamp assay relative to ACh. The method, boiled down: as §1

Assay [3] shares this target. Description: Ratio of partial agonist activity at human alpha7 nAChR expressed in Xenopus laevis oocytes assessed as increase in peak current amplitude relative to ACh to partial agonist activity at human alpha7 nAChR expressed in Xenopus laevis oocytes assessed as increase in net charge relative to ACh. The method, boiled down: as §1
Assay [4] shares this target. Description: Silent agonist activity at human alpha7 nAChR expressed in Xenopus laevis oocytes assessed as increase in net charge at 30 uM at -60 mV holding potential treated for 12 secs followed by compound washout for 181 secs in presence of type 2 PAM PNU-120596 by whole cell two electrode voltage-clamp assay relative to ACh. The method, boiled down: (§2)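 α7 (human) expressed in Xenopus oocytes, voltage-clamped at −60 mV, Ringer's pH 7.2 with atropine at 2 mL/min. Compound (3, 10 or 30 μM) was co-applied with PNU-120596 for 12 s, then washed out for 181 s. Net charge was expressed relative to the mean of two preceding 60 μM ACh control responses in the same oocyte. Mean ± SEM, at least four oocytes.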

For assay [5] the target is unchanged. Description: Ratio of Silent agonist activity at human alpha7 nAChR expressed in Xenopus laevis oocytes assessed as increase in net charge in presence of type 2 PAM PNU-120596 relative to ACh to partial agonist activity at human alpha7 nAChR expressed in Xenopus laevis oocytes assessed as increase in net charge relative to ACh. The method, boiled down:
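PNU effectiveness: net-charge response of human α7 nAChR (Xenopus oocytes, −60 mV clamp) to compound co-applied with 10 μM PNU-120596, divided by the response to compound alone. Both responses were normalized to 60 μM ACh controls, with 12 s applications and 181 s washout.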

Assay [6] shares this target. Description: Silent agonist activity at human alpha7 nAChR expressed in Xenopus laevis oocytes assessed as increase in net charge at 3 to 10 uM at -60 mV holding potential treated for 12 secs followed by compound washout for 181 secs in presence of type 2 PAM PNU-120596 by whole cell two electrode voltage-clamp assay relative to ACh. The method, boiled down: as §2
Assay [7] shares this target. Description: Silent agonist activity at human alpha7 nAChR expressed in Xenopus laevis oocytes assessed as increase in net charge at 10 uM at -60 mV holding potential treated for 12 secs followed by compound washout for 181 secs in presence of type 2 PAM PNU-120596 by whole cell two electrode voltage-clamp assay relative to ACh. The method, boiled down:
as §2

Assay [8] shares this target. Description: Silent agonist activity at human alpha7 nAChR expressed in Xenopus laevis oocytes assessed as increase in net charge at 3 uM at -60 mV holding potential treated for 12 secs followed by compound washout for 181 secs in presence of type 2 PAM PNU-120596 by whole cell two electrode voltage-clamp assay relative to ACh. The method, boiled down: as §2
For assay [9] the target is unchanged. Description: Partial agonist activity at human alpha7 nAChR expressed in Xenopus laevis oocytes at -60 mV holding potential treated for 12 secs followed by compound washout for 181 secs by whole cell two electrode voltage-clamp assay relative to ACh.

T1 sequence (P36544 whole entry, the tested form may be a part): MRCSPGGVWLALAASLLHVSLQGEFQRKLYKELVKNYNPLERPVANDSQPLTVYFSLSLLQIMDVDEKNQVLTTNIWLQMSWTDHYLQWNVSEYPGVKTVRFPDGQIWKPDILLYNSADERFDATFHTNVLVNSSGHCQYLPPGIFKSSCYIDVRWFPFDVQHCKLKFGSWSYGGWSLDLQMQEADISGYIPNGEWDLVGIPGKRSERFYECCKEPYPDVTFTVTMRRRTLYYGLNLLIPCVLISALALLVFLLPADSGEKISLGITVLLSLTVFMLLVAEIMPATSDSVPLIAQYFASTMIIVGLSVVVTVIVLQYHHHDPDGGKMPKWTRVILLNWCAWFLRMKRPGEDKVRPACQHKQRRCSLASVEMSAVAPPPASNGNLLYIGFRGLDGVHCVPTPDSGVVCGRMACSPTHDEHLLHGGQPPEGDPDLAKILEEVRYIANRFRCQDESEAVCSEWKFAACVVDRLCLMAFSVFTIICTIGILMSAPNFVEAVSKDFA

For `C[N+]12CCC(CC1)C(Cc1nc(-c3cccnc3)no1)C2` (stereo unspecified), the fold change (FC) in assay [1] came to 0.023; in [2] it was 0.048; in assay [4] it was 3.9. In addition, the Ratio in [3] was found to be 0.48; in assay [5] it was 81.
On to `c1cc(-c2noc(CC3CN4CCC3CC4)n2)ccn1` (stereo unspecified), for which the results for the fold change (FC) in assay [1], in assay [2] and in assay [4] were 0.553, 0.703 and 25.5, respectively. Further, the Ratio in [3] was 0.79; in assay [5], 36.
For the molecule `C[N+]12CCC(CC1)C(Cc1nc(-c3ccco3)no1)C2` (stereo unspecified), the fold change (FC) in [1] was 0.01; in assay [2], 0.014; in [4], 27.9. Besides, the figures for the Ratio in assay [3] and in [5] were 0.71 and 1990, respectively.
`C[N+]12CCC(CC1)C(Cc1nc(-c3cccc(Br)c3)no1)C2` (stereo unspecified): the fold change (FC) in [1] came to 0.44; in assay [2] it was 0.177; in [4] it was 0.3. In addition, the results for the Ratio in assay [3] and in assay [5] were 2.49 and 2, respectively.
The corresponding values for `C[N+]12CCC(CC1)C(Cc1nc(-c3cccc(Cl)c3)no1)C2` (stereo unspecified) are 0.293, 0.151, 0.7, 1.94 and 5.
With `Cc1cccc(-c2noc(CC3C[N+]4(C)CCC3CC4)n2)c1` (stereo unspecified), the fold change (FC) in assay [1] amounted to 0.079; in assay [2] it was 0.077; in assay [4] it was 1.2; in assay [6] it was 10.9. For the same molecule, the Ratio in [3] came out at 1.03; in [5] it was 16. Further, the result in [7] was inactive.
Turning to `Fc1cccc(-c2noc(CC3CN4CCC3CC4)n2)c1` (stereo unspecified), the values for the fold change (FC) in assay [1], in assay [2] and in [4] were 2.05, 0.458 and 0.9, respectively. Further, the Ratio in assay [3] stood at 4.47; in assay [5], 2.
Consider `c1csc(-c2noc(CC3CN4CCC3CC4)n2)c1` (stereo unspecified), for which the fold change (FC) in assay [1] worked out at 2.06; in [2], 0.508; in [4] it was 5; in assay [8], 13.4. Further, the Ratio in assay [3] stood at 4.06; in assay [5], 10. Besides, the EC50 – broadly, the concentration needed to bring the measured effect to its halfway point – in [9] was below 30 µM.
As to `C[N+]12CCC(CC1)C(Cc1nc(-c3ccncc3)no1)C2` (stereo unspecified), the figures for the fold change (FC) in assay [1], in [2] and in assay [4] were 0.034, 0.047 and 2.6, respectively. Also, the figures for the Ratio in assay [3] and in [5] were 0.72 and 55, respectively.
With `Ic1cccc(-c2noc(CC3CN4CCC3CC4)n2)c1` (stereo unspecified), the fold change (FC) in [1] came to 1.21; in assay [2], 0.245; in assay [4] it was 0.5. In addition, the Ratio stood at 4.94 in assay [3] and 2 in assay [5].
On the same counts, the results for `c1cncc(-c2noc(CC3CN4CCC3CC4)n2)c1` (stereo unspecified) are 0.867, 0.483, 13.7, 1.8 and 28.
The corresponding values for `FC(F)(F)c1cccc(-c2noc(CC3CN4CCC3CC4)n2)c1` (stereo unspecified) are 0.144, 0.055, 0.1, 2.62 and 2.
With `C[N+]12CCC(CC1)C(Cc1nc(-c3cccc(F)c3)no1)C2` (stereo unspecified), the fold change (FC) amounted to 0.067 in assay [1], 0.063 in [2] and 0.3 in [4]. For the same molecule, the Ratio in [3] was found to be 1.06; in [5] it was 5.
`COc1cccc(-c2noc(CC3C[N+]4(C)CCC3CC4)n2)c1` (stereo unspecified): the fold change (FC) was found to be 0.119 in assay [1], 0.129 in [2] and 1.8 in assay [4]. Besides, the results for the Ratio in assay [3] and in assay [5] were 0.92 and 14, respectively.
The corresponding values for `Clc1cccc(-c2noc(CC3CN4CCC3CC4)n2)c1` (stereo unspecified) are 1.2, 0.32, 0.6, 3.76 and 2.
On to `COc1ccc(-c2noc(CC3CN4CCC3CC4)n2)cc1` (stereo unspecified), for which the fold change (FC) in assay [1] stood at 1.98; in [2] it was 0.401; in assay [4] it was 1.6; in assay [8], 4.4. Besides, the Ratio in [3] amounted to 4.93; in assay [5], 4. In addition, the EC50 in [9] was below 30 µM.
As to `Cc1cccc(-c2noc(CC3CN4CCC3CC4)n2)c1` (stereo unspecified), the figures for the fold change (FC) in assay [1], in assay [2] and in assay [4] were 2.11, 0.434 and 77.3, respectively. Also, the values for the Ratio in assay [3] and in [5] were 4.85 and 178, respectively.
Consider `c1ccc(-c2noc(CC3CN4CCC3CC4)n2)cc1` (stereo unspecified), for which the fold change (FC) in assay [1] was 1.3; in [2], 0.602; in [4] it was 1.7; in assay [8] it was 17.4. The Ratio worked out at 2.16 in assay [3] and 3 in [5]. The molecule also gave an EC50 in assay [9] below 30 µM.
For the molecule `Brc1cccc(-c2noc(CC3CN4CCC3CC4)n2)c1` (stereo unspecified), the figures for the fold change (FC) in assay [1], in assay [2] and in assay [4] were 0.92, 0.274 and 0.5, respectively. Further, the Ratio in [3] turned out to be 3.36; in assay [5], 2.
Turning to `Cc1noc(CC2CN3CCC2CC3)n1` (stereo unspecified), the values for the fold change (FC) in assay [1], in assay [2] and in assay [4] were 0.026, 0.042 and 5.1, respectively. Also, the Ratio in assay [3] amounted to 0.62; in assay [5], 121. The result in assay [8] and in [7] was inactive.
For the molecule `C[N+]12CCC(CC1)C(Cc1nc(-c3cccs3)no1)C2` (stereo unspecified), the fold change (FC) was 0.103 in assay [1], 0.127 in assay [2] and 0.2 in [4]. Also, the Ratio in assay [3] was found to be 0.81; in [5], 2.
Regarding `COc1ccc(-c2noc(CC3C[N+]4(C)CCC3CC4)n2)cc1` (stereo unspecified), the fold change (FC) was determined as 0.051 in [1], 0.075 in [2] and 2.2 in [4]. The Ratio stood at 0.68 in [3] and 29 in assay [5]. Also, the outcome in assay [6] was Active.
`Cc1noc(CC2C[N+]3(C)CCC2CC3)n1` (stereo unspecified): the results for the fold change (FC) in [1], in assay [2] and in assay [4] were 0.003, 0.001 and 0.1, respectively. The Ratio in assay [3] turned out to be 3; in assay [5] it was 100.
As for `C[N+]12CCC(CC1)C(Cc1nc(-c3ccccc3)no1)C2` (stereo unspecified), the fold change (FC) in [1] is 0.069; in assay [2], 0.112; in assay [4], 2.4. Also, the values for the Ratio in [3] and in assay [5] were 0.62 and 21, respectively.
On the same counts, the results for `C[N+]12CCC(CC1)C(Cc1nc(-c3cccc(I)c3)no1)C2` (stereo unspecified) are 0.866, 0.239, 0.3, 3.62 and 1.
For `COc1cccc(-c2noc(CC3CN4CCC3CC4)n2)c1` (stereo unspecified), the fold change (FC) in [1] amounted to 1.42; in [2], 0.511; in assay [4] it was 1. Also, the results for the Ratio in assay [3] and in assay [5] were 2.77 and 2, respectively.
